# Measured values from ChEMBL document CHEMBL1129494, “Structure-based design of lipophilic quinazoline inhibitors of thymidylate synthase” (J Med Chem, 1996).
# Legend:
# GC3/MTK- [1] = test: Inhibition of GC3/M TK- (human adenocarcinoma) cell growth in vitro.; assay type: functional, cell-based
# Outline: (§1)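 Thymidine kinase-deficient human adenocarcinoma GC3/M TK- cells seeded at 10 000 cells/well in RPMI-1640 with 10% fetal calf serum and 0.5% DMSO. Compound given as nine 2-fold serial dilutions over a 5 day incubation, then 4 h MTT and spectrophotometric formazan read after DMSO dissolution. IC50 from semilog plots of the mean of four growth assessments relative to control cultures.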
# L1210 [2] = test: Inhibition of murine L1210 cell line tissue culture growth; assay type: functional, cell-based; conditions: Mus musculus
# Outline: (§2)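 Murine L1210 leukemia cells seeded at 1000 cells/well in RPMI-1640 containing 5% fetal calf serum and 0.5% DMSO, exposed to nine 2-fold serial dilutions for 3 days. Growth was read by MTT (4 h), with formazan dissolved in DMSO and measured spectrophotometrically. IC50 comes from semilog concentration plots of the mean of four assessments per dilution versus control growth.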
# CCRF-CEM [3] = test: (§3) Inhibition of CCRF-CEM (human leukemia) cell growth in vitro.; assay type: functional, cell-based
# Outline: (§4)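 MTT colorimetric growth assay (modified Mosmann) in CCRF-CEM human leukemia cells seeded at 10 000 cells/well in RPMI-1640 with 5% fetal calf serum and 0.5% DMSO. Nine 2-fold serial dilutions of compound, 5 day incubation, then 4 h MTT and formazan dissolved in DMSO for spectrophotometric reading. IC50 taken from semilog plots of the mean of four growth assessments per dilution relative to control cultures.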
# [4] = molecular target: Thymidylate synthase (Escherichia coli) (UniProt C3SWJ7)
# Chain of Thymidylate synthase (Escherichia coli) (C3SWJ7 1-264): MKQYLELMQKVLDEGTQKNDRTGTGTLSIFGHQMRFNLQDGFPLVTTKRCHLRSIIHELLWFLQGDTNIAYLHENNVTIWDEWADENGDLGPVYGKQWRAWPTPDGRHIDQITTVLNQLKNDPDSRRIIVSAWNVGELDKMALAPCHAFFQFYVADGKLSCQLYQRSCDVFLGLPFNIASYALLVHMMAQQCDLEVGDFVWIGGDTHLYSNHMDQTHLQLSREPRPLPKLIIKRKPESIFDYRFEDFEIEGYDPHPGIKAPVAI
# [5] = molecular target: Thymidylate synthase (Escherichia coli) (UniProt C3SWJ7); remark: listed apart in the source
# [6] = molecular target: Thymidylate synthase (Homo sapiens) (UniProt P04818)
# Chain of Thymidylate synthase (Homo sapiens) (P04818 2-313 limits assumed): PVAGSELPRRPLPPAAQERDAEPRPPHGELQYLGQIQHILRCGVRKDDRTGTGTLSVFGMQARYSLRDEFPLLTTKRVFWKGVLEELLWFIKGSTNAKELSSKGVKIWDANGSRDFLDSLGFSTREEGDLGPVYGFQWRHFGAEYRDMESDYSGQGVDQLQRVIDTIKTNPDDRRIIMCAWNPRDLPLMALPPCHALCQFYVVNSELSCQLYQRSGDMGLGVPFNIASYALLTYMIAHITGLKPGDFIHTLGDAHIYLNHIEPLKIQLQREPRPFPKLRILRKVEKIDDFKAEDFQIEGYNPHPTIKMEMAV
# [7] = molecular target: Thymidylate synthase (Homo sapiens) (UniProt P04818); remark: listed apart in the source
# CCRF-CEM [8] = test: Activity for growth inhibition in tissue culture of human leukemias (CCRF-CEM). value in parenthesis indicates % inhibition.; assay type: functional, cell-based
# CCRF-CEM [9] = test: as §3; assay type: functional; parameters: concentration or dose not given beside the values; outline: as §4
# GC3/MTK- [10] = test: (§5) Inhibitory activity of compound against growth of thymidine kinase-deficient human adenocarcinoma cell line (GC3/M TK-) in tissue culture; assay type: functional; parameters: concentration or dose not given beside the values
# Outline: (§6)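 MTT colorimetric growth assay in the thymidine kinase-deficient human adenocarcinoma line. Seeded at 10 000 cells/well in RPMI-1640 with 10% fetal calf serum and 0.5% DMSO. Nine 2-fold serial dilutions of compound, 5 day incubation, then 4 h MTT. Formazan dissolved in DMSO and read spectrophotometrically. IC50 taken from semilog plots of the mean of four growth assessments per dilution, relative to control cultures.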
# L1210 [11] = test: Inhibition of L1210 (murine leukemia) cell growth in vitro.; assay type: functional, Mus musculus; parameters: concentration or dose not given beside the values; outline: as §2
# CCRF-CEM [12] = test: Activity for growth inhibition in tissue culture of human leukemias (CCRF-CEM). value in parenthesis indicates % inhibition; assay type: functional, cell-based
# GC3/MTK- [13] = test: Activity for growth inhibition in tissue culture of thymidine kinase-deficient human adenocarcinoma cell line (GC3/M TK-)value in parenthesis indicates % inhibition; assay type: functional, cell-based
# CCRF-CEM [14] = test: Inhibitory activity of compound against growth of human leukemias (CCRF-CEM) cell line in tissue culture; assay type: functional
# Outline: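 CCRF-CEM human leukemia cells seeded at 10 000 cells/well in RPMI-1640 with 5% fetal calf serum and 0.5% DMSO. Exposed to nine 2-fold serial dilutions for 5 days, followed by 4 h with MTT. Formazan dissolved in DMSO and measured spectrophotometrically. IC50 read from semilog plots of the mean of four growth assessments per dilution versus control growth.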
# GC3/MTK- [15] = test: as §5; assay type: functional; outline: as §6
# CCRF-CEM [16] = test: Activity for growth inhibition in tissue culture of human leukemias (CCRF-CEM); assay type: functional, cell-based; outline: as §4
# CCRF-CEM [17] = test: Inhibitory activity of compound against growth of human leukemias (CCRF-CEM) cell lne in tissue culture; assay type: functional; outline: as §4
# CCRF-CEM [18] = test: Activity for growth inhibition in tissue culture of human leukemias (CCRF-CEM); Insoluble.; assay type: functional, cell-based; outline: as §4
# GC3/MTK- [19] = test: Inhibition of GC3/M TK- (human adenocarcinoma) cell growth in vitro; Insoluble.; assay type: functional, cell-based; outline: as §1
# L1210 [20] = test: Activity for growth inhibition in tissue culture of murine (L1210); Insoluble; assay type: functional, cell-based, Mus musculus; outline: as §2
Compound,IC50 (GC3/MTK- [1]),IC50 (L1210 [2]),IC50 (CCRF-CEM [3]),Kii [4],Kis [5],Kis [6],Kii [7],IC50 (CCRF-CEM [8]),Inhibition (CCRF-CEM [9]),Inhibition (GC3/MTK- [10]),Inhibition (L1210 [11]),IC50 (CCRF-CEM [12]),IC50 (GC3/MTK- [13]),Inhibition (CCRF-CEM [14]),Inhibition (GC3/MTK- [15]),IC50 (CCRF-CEM [16]),Inhibition (CCRF-CEM [17]),IC50 (CCRF-CEM [18]),IC50 (GC3/MTK- [19]),IC50 (L1210 [20])
C#CCN(Cc1ccc2nc(C)nc(O)c2c1)c1ccc(S(=O)(=O)N2CCOCC2)cc1,5.2 µM,3.1 µM,4.5 µM,0.15 µM,0.039 µM,0.045 µM,0.091 µM,–,–,–,–,–,–,–,–,–,–,–,–,–
C#CCN(Cc1ccc2nc(C)nc(O)c2c1)c1cccc(CO)c1,> 54 µM,48 µM,–,5.1 µM,1.7 µM,0.62 µM,1.2 µM,> 54 µM,30%,22%,–,–,–,–,–,–,–,–,–,–
C#CCN(Cc1ccc2nc(C)nc(O)c2c1)c1ccc(C#N)c(C(F)(F)F)c1,–,> 2.8 µM,–,0.047 µM,0.015 µM,0.081 µM,0.14 µM,–,–,–,>15%,–,–,–,–,–,–,–,–,–
C#CCN(Cc1ccc2nc(C)nc(O)c2c1)c1cccc(C(C)O)c1 (stereo not given),49 µM,> 49 µM,–,8.3 µM,2.4 µM,1.7 µM,3.6 µM,–,33%,–,35%,> 49 µM,–,–,–,–,–,–,–,–
Cc1nc(O)c2cc(CNc3ccc(S(=O)(=O)c4ccccc4)cc3)ccc2n1,> 14.7 µM,> 14.7 µM,> 14.7 µM,17 µM,2 µM,1 µM,2.2 µM,–,33%,10%,40%,–,–,–,–,–,–,–,–,–
C#CCN(Cc1ccc2nc(C)nc(O)c2c1)c1ccc(S(=O)(=O)C(F)(F)F)cc1,–,> 2.75 µM,–,0.064 µM,0.042 µM,0.021 µM,0.028 µM,–,–,–,45%,> 2.75 µM,> 2.75 µM,–,–,–,–,–,–,–
C#CCN(Cc1ccc2nc(C)nc(O)c2c1)c1ccc(S(=O)(=O)NCC(=O)O)c(C(F)(F)F)c1,> 77 µM,> 75 µM,–,0.015 µM,0.0059 µM,0.0096 µM,0.019 µM,–,–,28%,–,> 77 µM,–,–,–,–,–,–,–,–
C#CCN(Cc1ccc2nc(C)nc(S)c2c1)c1cccc(C(F)(F)F)c1,–,> 5.6 µM,> 5.6 µM,0.36 µM,0.18 µM,1.3 µM,2.3 µM,–,30%,–,–,–,> 5.6 µM,–,–,–,–,–,–,–
C#CCN(Cc1ccc2nc(C)nc(O)c2c1)c1ccc(C(=O)c2ccccc2)cc1,6.2 µM,7.7 µM,> 7.7 µM,0.47 µM,0.094 µM,0.11 µM,0.16 µM,–,40%,–,–,–,–,–,–,–,–,–,–,–
C#CCN(Cc1ccc2nc(C)nc(O)c2c1)c1ccc(S(N)(=O)=O)cc1,> 26 µM,20 µM,> 26 µM,0.41 µM,0.1 µM,0.064 µM,0.084 µM,–,–,–,–,–,–,–,–,–,–,–,–,–
C#CCN(Cc1ccc2nc(C)nc(O)c2c1)c1ccc(S(=O)(=O)c2ccccc2)cc1,1.76 µM,0.86 µM,1.44 µM,–,–,–,–,–,–,–,–,–,–,–,–,–,–,–,–,–
C#CCN(Cc1ccc2nc(C)nc(O)c2c1)c1ccc([S+]([O-])c2ccccc2)cc1 (stereo not given),3.9 µM,1.7 µM,4.5 µM,0.55 µM,0.16 µM,0.061 µM,0.11 µM,–,–,–,–,–,–,–,–,–,–,–,–,–
C#CCN(Cc1ccc2nc(C)nc(O)c2c1)c1ccc([N+](=O)[O-])c(C(F)(F)F)c1,–,5 µM,10.5 µM,0.073 µM,0.038 µM,0.074 µM,0.15 µM,–,–,–,–,–,–,–,–,–,–,–,–,–
C#CCN(Cc1ccc2nc(C)nc(O)c2c1)c1cccc(C#C)c1,–,> 2.4 µM,–,2.7 µM,0.86 µM,0.41 µM,0.68 µM,–,15%,–,5%,> 2.4 µM,–,–,–,–,–,–,–,–
C#CCN(Cc1ccc2nc(C)nc(O)c2c1)c1cccc(I)c1,> 5.3 µM,> 5.3 µM,–,1.4 µM,0.33 µM,0.16 µM,0.44 µM,–,10%,35%,–,> 5.3 µM,–,–,–,–,–,–,–,–
C#CCN(Cc1ccc2nc(C)nc(O)c2c1)c1ccc(C#N)c(Cl)c1,6.7 µM,4.5 µM,> 6.7 µM,0.1 µM,0.035 µM,0.037 µM,0.079 µM,–,–,–,–,–,–,10%,25%,–,–,–,–,–
C#CCN(Cc1ccc2nc(C)nc(O)c2c1)c1ccc(C(=O)NC(CCC(=O)O)C(=O)O)cc1 (stereo not given),0.048 µM,0.045 µM,–,–,0.0048 µM,0.0085 µM,0.0071 µM,–,–,–,–,–,–,–,–,0.029 µM,–,–,–,–
C#CCN(Cc1ccc2[nH]c(N)nc(=O)c2c1)c1ccc(C(=O)NC(CCC(=O)O)C(=O)O)cc1 (stereo not given),2.13 µM,1.57 µM,–,–,–,–,–,–,–,–,–,–,–,–,–,–,–,–,–,–
C#CCN(Cc1ccc2nc(C)nc(O)c2c1)c1ccc([N+](=O)[O-])cc1,> 4.8 µM,4.7 µM,> 4.8 µM,0.17 µM,0.068 µM,0.056 µM,0.098 µM,–,8%,–,–,–,–,–,–,–,–,–,–,–
C#CCN(Cc1ccc2nc(C)nc(O)c2c1)c1ccccc1,> 10.7 µM,> 6.5 µM,> 10.7 µM,–,–,–,–,–,–,–,35%,–,–,–,24%,–,29%,–,–,–
CCN(Cc1ccc2nc(C)nc(O)c2c1)c1ccc(C(=O)C(F)(F)F)cc1,> 4 µM,3.4 µM,> 4 µM,1 µM,0.18 µM,0.13 µM,0.49 µM,–,10%,10%,–,–,–,–,–,–,–,–,–,–
C#CCN(Cc1ccc2nc(C)nc(O)c2c1)c1ccc(S(N)(=O)=O)c(C(F)(F)F)c1,–,–,–,0.061 µM,0.024 µM,0.036 µM,0.07 µM,–,–,–,–,–,–,–,–,–,–,Insoluble,Insoluble,Insoluble
C#CCN(Cc1ccc2nc(C)nc(O)c2c1)c1cccc(C)c1,–,> 5 µM,> 5 µM,16 µM,3.4 µM,1.4 µM,3.4 µM,–,–,–,30%,–,> 5 µM,–,34%,–,20%,–,–,–
C#CCN(Cc1ccc2nc(C)nc(O)c2c1)c1cccc(CC)c1,–,> 5 µM,–,24 µM,5 µM,2.7 µM,3.8 µM,–,26%,–,25%,> 5 µM,> 5 µM,–,20%,–,–,–,–,–
C#CCN(Cc1ccc2nc(C)nc(O)c2c1)c1ccc(S(=O)(=O)N2CCNCC2)cc1,–,> 50 µM,48 µM,0.28 µM,0.1 µM,0.063 µM,0.071 µM,–,–,47%,47%,–,> 50 µM,–,–,–,–,–,–,–
Cc1nc(O)c2cc(CN(C)c3ccc(Cc4ccccc4)cc3)ccc2n1,–,2.8 µM,3.4 µM,> 1 µM,> 1 µM,> 1 µM,> 1 µM,–,–,–,–,–,> 5 µM,–,–,–,–,–,–,–
C#CCN(Cc1ccc2nc(C)nc(O)c2c1)c1cccc(Br)c1,5.3 µM,1.8 µM,> 5.7 µM,3.3 µM,0.92 µM,0.65 µM,0.84 µM,–,20%,–,–,–,–,–,–,–,–,–,–,–
CCN(Cc1ccc2nc(C)nc(O)c2c1)c1ccc(S(=O)(=O)c2ccccc2)cc1,2.6 µM,0.66 µM,2.7 µM,0.24 µM,0.077 µM,0.034 µM,0.13 µM,–,–,–,–,–,–,–,–,–,–,–,–,–
C#CCN(Cc1ccc2nc(C)nc(O)c2c1)c1ccc(C#N)cc1,> 5 µM,> 5 µM,–,0.33 µM,0.15 µM,0.076 µM,0.17 µM,–,10%,–,35%,–,–,–,–,> 5 µM,–,–,–,–
